The source of these data is ChEMBL document CHEMBL4513216, “Probing the Open Global Health Chemical Diversity Library for Multistage-Active Starting Points for Next-Generation Antimalarials” (ACS Infect Dis, 2020).

SMILES strings stand for the structures.

The series is described as follows: Toxicity liver stage against HepG2, at 10uM. The series is classed as cell-based. Also noted: test concentration 10 uM, cell line HepG2-A16-CD81EGFP. The following applies: human, HepG2-A16-CD81EGFP cells; read-out: INHIBITION
The essentials: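 Uninfected HepG2-A16-CD81EGFP cells, 3 × 10^3 per well, 1536-well, plated on prespotted compound at 10 μM final, parasite-free screening media added to match infected plates; puromycin 10 μM positive, DMSO 0.5% negative; run in parallel with 48 h PbLuc assay at 37 °C, 5% CO2; viability by CellTiter-Glo luminescence, normalized to controls.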
With `CN(C)Cc1nn(C)c2c1CN(S(=O)(=O)c1ccccc1F)C2`, the cytotoxicity at 10 µM was 5.6%.

In the case of `CC/N=c1\nc(NCC)nc2n1C(O)(Nc1cccc(Cl)c1Cl)CS2` (configuration not stated), the cytotoxicity at 10 µM came to 14.1%.

`O=C(c1cc(Br)ccc1-n1cnnn1)N1CCCC1`: the cytotoxicity at 10 µM was -9.24%.

Take `O=C(CCc1ccc2c(c1)CCO2)Nc1nnn[nH]1`: the cytotoxicity at 10 µM turned out to be 0.301%.

Consider `Cn1cnnc1SCc1cc2c(cc1Cl)OCO2`, for which the cytotoxicity at 10 µM was determined as 7.03%.

Regarding `CC(C)c1nnc2ccc(N3CCCC(C(=O)Nc4nccs4)C3)nn12` (configuration not stated), the cytotoxicity at 10 µM worked out at 3.86%.

On to `COc1ccc(Nc2nc3c(C)nn(C)c3c(=O)n2C)c(C)c1`, for which the cytotoxicity at 10 µM was -6.06%.

As to `Cn1nc(C(=O)N2CCSCC2)cc1NC(=O)c1ccco1`, the cytotoxicity at 10 µM worked out at 1.11%.

With `COc1ccc2nc(NC(=O)c3c(C(=O)O)cnn3C)sc2c1`, the cytotoxicity at 10 µM is 7.19%.

Turning to `CN(C)c1nccnc1C1CCN(C(=O)C2(C)CCCCN2C)CC1` (configuration not stated), the cytotoxicity at 10 µM worked out at 10%.

As for `CC(C)(C)CC(=O)N1CSCC1C(=O)NC1=NCCS1` (configuration not stated), the cytotoxicity at 10 µM is 17.9%.

For `CC(C)(C)NC(=O)CNc1ncc(Br)cn1`, the cytotoxicity at 10 µM turned out to be 2.96%.

As for `CC(O)CN(Cc1cccc(C(N)=O)c1)c1ccccc1` (configuration not stated), the cytotoxicity at 10 µM came to 10.1%.

Consider `CNS(=O)(=O)C1CCN(c2cc(C(C)C)nc(C(C)C)n2)C1` (configuration not stated), for which the cytotoxicity at 10 µM was -3.33%.

As to `CC(=O)N(C)CC(=O)NC(C)c1ccc(OCCC(C)C)cc1` (configuration not stated), the cytotoxicity at 10 µM is 8.59%.

In the case of `Cc1nn(C)c(C)c1C(=O)N1CCN(C(=O)CCC2CCCCC2)CC1`, the cytotoxicity at 10 µM is -5.47%.

Regarding `Cc1occc1C(=O)NCC(O)c1ccc(Cl)s1` (configuration not stated), the cytotoxicity at 10 µM is -16.4%.

In the case of `COc1ccc(Oc2ncccc2NC(=O)N2CCOCC2C)cc1` (configuration not stated), the cytotoxicity at 10 µM was -2.43%.

`CC(NC(=O)N1CCc2ccccc2C1)c1nncn1C` (configuration not stated): the cytotoxicity at 10 µM is -6.98%.

As to `CC(C)(C)NC(=O)Cn1nc(C2CC2)cc(C(F)(F)F)c1=O`, the cytotoxicity at 10 µM was -13.9%.

On to `Cc1cc(C)n(-c2cncc(NCCNS(C)(=O)=O)n2)n1`, for which the cytotoxicity at 10 µM was -3.98%.

As for `COCCN(CCC#N)S(=O)(=O)c1cc(F)cc(F)c1`, the cytotoxicity at 10 µM is -3.32%.

Consider `COc1c(C)cnc(CSc2nnc(N)s2)c1C`, for which the cytotoxicity at 10 µM came to 10.1%.

Consider `Cc1cc(NS(=O)(=O)c2ccc(Cl)s2)ccc1-n1cccc1C(=O)O`, for which the cytotoxicity at 10 µM is 3.2%.

Take `CC(C)c1ncc(C(=O)N2CCOCC2CC(=O)c2ccco2)s1` (configuration not stated): the cytotoxicity at 10 µM was 5.08%.

Turning to `Cc1cc(CNCc2c(C(C)C)nn(C)c2N2CCOCC2)no1`, the cytotoxicity at 10 µM turned out to be 16.5%.

As for `CC(=O)N1Cc2ccccc2C[C@H]1C(=O)Nc1ccccn1`, the cytotoxicity at 10 µM was -3.09%.

Turning to `CN(Cc1nc(-c2cccnc2)no1)C(=O)c1cnc2n1CCCC2`, the cytotoxicity at 10 µM came out at 6.32%.

As for `CCN(CC)CCNC(=O)C(C)OCC(F)(F)F` (configuration not stated), the cytotoxicity at 10 µM amounted to 4.23%.

For the molecule `CCc1nc(C)ncc1C(=O)N1CC(=O)N(C)c2ccccc21`, the cytotoxicity at 10 µM was 6.62%.

As for `CC(C)COC(C)C(=O)N1CCC(C)CC1` (configuration not stated), the cytotoxicity at 10 µM was determined as 2.95%.

In the case of `COc1ccc(-c2ccc(C(=O)NS(C)(=O)=O)c(F)c2)c(F)c1`, the cytotoxicity at 10 µM turned out to be 0.512%.

With `O=C(C[S+]([O-])C1CCCC1)NCCOc1cccc(Cl)c1` (configuration not stated), the cytotoxicity at 10 µM was -143%.

Regarding `COc1ccc(-n2ccc(CNCc3ccc(OC)c(O)c3)n2)cc1`, the cytotoxicity at 10 µM came to 0.51%.

On to `CCC1CN(C)c2ccccc2CN1C(=O)c1c[nH]c(=O)cc1C` (configuration not stated), for which the cytotoxicity at 10 µM worked out at 16.1%.

`O=C(O)c1c(Cl)ncn1-c1ccccc1`: the cytotoxicity at 10 µM is -2.34%.

Consider `COCc1cc(N(Cc2ccsc2)C2CC2)n2ncnc2n1`, for which the cytotoxicity at 10 µM was -3.75%.

On to `COCCN1CCC(NCc2c(C)nn(C)c2N(C)C)CC1`, for which the cytotoxicity at 10 µM was -2.11%.

As to `COc1cc(I)c(Cl)cc1C(=O)N(C)CC(C)(C)O`, the cytotoxicity at 10 µM was determined as 11.4%.

Turning to `CCOCCC(=O)N(C)c1ccc(F)c(Cl)c1`, the cytotoxicity at 10 µM was 0.232%.

On to `O=C(CCC(=O)c1cccs1)NC1(C(=O)NCC2CC2)CCCC1`, for which the cytotoxicity at 10 µM was -10.6%.

As to `N#CC1(NC(=O)c2ccc(-c3nc(C4CC4)n[nH]3)cc2)CCC1`, the cytotoxicity at 10 µM came out at 0.614%.

Take `COC(=O)CN(Cc1ccccc1C)C(=O)C1CCC1`: the cytotoxicity at 10 µM was -3.64%.

`CC(C)(C)c1cnc(CN2CCC(NC(=O)CC3CCCC3)CC2)o1`: the cytotoxicity at 10 µM was -15.5%.

For the molecule `CN1CCOC(C(=O)N2CCCC(C)(C)CC2)C1` (configuration not stated), the cytotoxicity at 10 µM turned out to be 6.67%.

As to `CC(C)CN1C(=O)C2(CCCC2)NC1c1cn(C)c(=O)n(C)c1=O` (configuration not stated), the cytotoxicity at 10 µM was 2.8%.

Regarding `O=C(O)c1ccc(CCNC(=O)C2(c3ccccc3)CC2)cc1`, the cytotoxicity at 10 µM came out at 8.29%.

As for `Cn1c(Nc2cn[nH]c2)c(C#N)c(=O)n(C)c1=O`, the cytotoxicity at 10 µM is 14.9%.

Regarding `Cc1cn(-c2ccccc2)nc1NS(=O)(=O)c1cc(C(=O)O)cs1`, the cytotoxicity at 10 µM was -18.9%.

For `O=C([C@@H]1CCCO1)N1CCn2c(Cn3cccn3)cnc2C1`, the cytotoxicity at 10 µM was -70.1%.

As to `Cc1ccoc1C(=O)N1CCn2cc(CN3CCCC3)nc2C1`, the cytotoxicity at 10 µM was -79.6%.

In the case of `CCOC(=O)C1(CCOC)CCN(Cc2nccn2CC)CC1`, the cytotoxicity at 10 µM worked out at 6.77%.

For `C[C@@H]1CN(CCOc2ccc(F)cc2)CC[C@@]1(O)C1CCOCC1`, the cytotoxicity at 10 µM was -7.19%.

`Cc1nc2ccccn2c1CN1C[C@@H](CN(C)CCO)[C@@H](CO)C1`: the cytotoxicity at 10 µM is -11.4%.

`Cc1ccc(C2(O)CCN(C(=O)CCn3c(C)cccc3=O)CC2)nc1`: the cytotoxicity at 10 µM was -9.02%.

With `COc1cccc(-c2cc(C(=O)NCCCn3cnnc3)[nH]n2)c1`, the cytotoxicity at 10 µM was found to be 3.45%.

In the case of `CN1[C@H](CO)C[C@H](CNCc2ccc(CO)o2)[C@@H]1c1ccccc1F`, the cytotoxicity at 10 µM is -9.37%.

For `CCCS(=O)(=O)N1CCC2(CCC(=O)N(CCc3ccncc3)C2)CC1`, the cytotoxicity at 10 µM is -11.7%.

On to `COCCCN1CC2(CCN(Cc3ncc[nH]3)CC2)CC1=O`, for which the cytotoxicity at 10 µM is -2.89%.

As for `Cc1ccc2nc(CN3CCCCC3CCn3cccn3)cn2c1` (configuration not stated), the cytotoxicity at 10 µM is 7.31%.

As for `CC(=O)NCCC1CCCCN1S(=O)(=O)c1ccc2ccccc2c1` (configuration not stated), the cytotoxicity at 10 µM is -125%.

On to `NC(=O)COc1ccc(CN2CCC3(CC2)[C@H](O)C[C@@H]3O)cc1Cl`, for which the cytotoxicity at 10 µM worked out at 3.76%.

In the case of `CCOC(=O)c1cccc(N2CCCC3(CCC(=O)N(C4CC4)C3)C2)n1` (configuration not stated), the cytotoxicity at 10 µM was -1.38%.

As for `CCCN1CCC(CC(=O)NCc2cc(O)ncn2)CC1`, the cytotoxicity at 10 µM was determined as 14.7%.

Take `Cc1ccccc1C(CC(=O)NCc1n[nH]c(N)n1)c1ccccc1` (configuration not stated): the cytotoxicity at 10 µM is 8.8%.

Take `CC(=O)c1ccc(-c2cnn(CC(=O)Nc3cc(C)nn3C)c2)nc1`: the cytotoxicity at 10 µM is -6.93%.

Consider `Cc1cc(N2CCCC3(CN(C)C(=O)O3)C2)c2cc3c(cc2n1)OCO3` (configuration not stated), for which the cytotoxicity at 10 µM is -5.05%.

In the case of `COc1cccc(OC2CN(C(=O)Cn3nc4ccccc4n3)C2)c1`, the cytotoxicity at 10 µM is -6.98%.

In the case of `CC(C1CCN(Cc2cnn(C)c2C2CC2)CC1)N1CCN(C)CC1` (configuration not stated), the cytotoxicity at 10 µM was -11.9%.

In the case of `C[C@@H]1CN(C(=O)CCc2nncn2C)CC[C@@]1(O)C1CCC1`, the cytotoxicity at 10 µM was -6.65%.

`COCc1ncc(CN2CC[C@@](C)(O)[C@@H](Cc3ccccc3)C2)cn1`: the cytotoxicity at 10 µM worked out at 12.1%.

For the molecule `O=C1CC[C@H]2CN(c3ncc(F)cn3)CC[C@H]2N1CCc1c[nH]cn1`, the cytotoxicity at 10 µM amounted to 3.96%.

Turning to `Nc1nc2c(c(N3CCCC(c4nnc5ccccn45)C3)n1)CCNC2` (configuration not stated), the cytotoxicity at 10 µM is -3.57%.

As to `CC(C)CC(O)C1CCN(C(=O)c2ccc(C(F)(F)F)nc2O)CC1` (configuration not stated), the cytotoxicity at 10 µM was determined as 2.5%.

Consider `OCc1csc(N2CCN(Cc3cccc(F)c3)CC2)n1`, for which the cytotoxicity at 10 µM was -4.9%.

Consider `Cc1nc2nc(C)c3c(=O)n(-c4ccn[nH]4)ccc3n2n1`, for which the cytotoxicity at 10 µM was found to be 0.87%.

On to `COc1cccc2c1OCC(C(=O)NC1CCN(S(C)(=O)=O)CC1)C2` (configuration not stated), for which the cytotoxicity at 10 µM was -10.7%.

As to `CN(Cc1nnc(C2CC2)n1C)C1CCN(Cc2ccncc2)C1` (configuration not stated), the cytotoxicity at 10 µM is -10.3%.

Take `COc1cccc(COCC(=O)N2CCN(S(C)(=O)=O)CC2)c1`: the cytotoxicity at 10 µM was -10.7%.

For the molecule `Cc1cc(NC(=O)NCC(C(C)C)N2CCOCC2)n(C)n1` (configuration not stated), the cytotoxicity at 10 µM is -17.2%.

As for `O=C(CCCc1nnc(-c2ccccc2)o1)N1CCC1`, the cytotoxicity at 10 µM was -3.41%.

As to `Cn1cnnc1C1CCN(C(=O)CCCOc2ccccc2)CC1`, the cytotoxicity at 10 µM is -7.62%.

Consider `O=C1CCc2cc(-c3csc(CCN4CCOC4=O)n3)c(F)cc2N1`, for which the cytotoxicity at 10 µM came out at 35.2%.

Consider `CC(C)COCC(NC(=O)c1ccncc1)c1ccco1` (configuration not stated), for which the cytotoxicity at 10 µM is -9.53%.

`CC(NC(=O)CCOc1ccc(F)cc1)c1nnc2n1CCCCC2` (configuration not stated): the cytotoxicity at 10 µM is -8.71%.

For the molecule `Cc1ccc(C(O)CNCc2c(C(C)C)nn(C)c2N(C)C)cc1` (configuration not stated), the cytotoxicity at 10 µM is -11.8%.

On to `COc1cccc(C(=O)Nc2cc(CC(C)C)nn2C)c1`, for which the cytotoxicity at 10 µM was -9.42%.

For the molecule `CCn1c(C(=O)N2CCN(C(=O)COC)CC2)cc2ccccc21`, the cytotoxicity at 10 µM is -6.59%.

As to `O=C(NCCCn1cncn1)N1CCCC(N2CCCC2)C1` (configuration not stated), the cytotoxicity at 10 µM was -2.66%.

For `N#Cc1cnn(-c2ccc(C(=O)Nc3ccccn3)cc2)c1N`, the cytotoxicity at 10 µM is -9.03%.

`CC(C)n1c(=O)c2ccccc2n(CCCN(C)C)c1=O`: the cytotoxicity at 10 µM is -13.2%.

Consider `CCC(CN1CCCCC1)NC(=O)C1(c2cccc(F)c2)CC1` (configuration not stated), for which the cytotoxicity at 10 µM is 0.689%.

For the molecule `COc1c(C)cc(CNCc2ccnc(N3CCOCC3)c2)cc1C`, the cytotoxicity at 10 µM was 11.9%.

As to `CS(=O)(=O)N1CC[C@]2(C[C@@H](Oc3ccccn3)CO2)C1`, the cytotoxicity at 10 µM is -144%.

Regarding `COC[C@H]1CC[C@@H]2[C@@H](CCN2Cc2ccccn2)O1`, the cytotoxicity at 10 µM is -72.6%.

`COCCN1CC[C@@H]2CN(Cc3nccn3C)C[C@@H]2C1`: the cytotoxicity at 10 µM was -76.5%.

For the molecule `CCOCC(=O)N1C[C@H]2CC[C@@H](C1)N(Cc1ccccn1)C2=O`, the cytotoxicity at 10 µM came out at 10.9%.
